Measurements published in PMC4804314 (Pharmacology Research & Perspectives, 2016).
Read-outs that look alike come from different tables or passages of the source. Marks after values point to notes of the source that are not given here.

Tests used:
[1] = Physicochemical properties
[2] = Quantitative tissue distribution; format: in vivo, mouse (NMRI); conditions: for dose found in the carcasses: 24 h postdose
In short: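 Male and female NMRI mice got i.v. [14C]-test compound, 2.5 mg/kg (n = 3/time), with tissues excised at 0.1, 0.5, 2, 8 and 24 h. Larger organs were homogenized and small tissues taken whole. Carcasses were included. Samples were dried at about 60°C for 12 h, combusted in a sample oxidizer and read by LSC.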

[3] = Metabolite profiling of mouse plasma, urine and feces by radio-HPLC; format: in vivo, mouse (NMRI); conditions: for dose excreted: NMRI, mouse
In short: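 Mouse samples after i.v. [14C]-test compound, 2.5 mg/kg. Plasma at 0.1 and 0.25 h was extracted twice with ethanol. Fecal precipitates were sonicated with ethanol at 40°C/2 h, and unextracted residue was combusted. Extracts ran on isocratic radio-HPLC: acetonitrile/0.05 mol/L ammonium acetate pH 4 (19/80, v/v), RP8e column, 1 mL/min, UV 230 nm plus radiodetector. Excreted radioactivity was given as % dose.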

[4] = Excretion of total radioactivity in mouse; format: in vivo, mouse (NMRI)
In short: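 Male and female NMRI mice got an i.v. bolus of [14C]-test compound, 2.5 mg/kg. Urine and feces were collected 0–8 h, 8–24 h, then every 24 h to 120 h. Urine from timed pooled samples (n = 3) was counted by LSC. Feces were homogenized in water with carboxymethylcellulose, and 1 g aliquots were dried at 60°C/12 h and combusted. Minced carcasses (0.5 g aliquots) and tail segments were combusted for residual radioactivity.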

[5] = Plasma pharmacokinetics in Cynomolgus monkey after i.v. bolus; format: in vivo, Cynomolgus monkey (Macaca fascicularis)
In short: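 Female Cynomolgus monkeys (n = 3), single i.v. bolus of [14C]-test compound. Plasma was sampled predose and at 0.1, 0.5, 1.0, 2, 4, 8, 24 and 48 h. Total radioactivity was read by LSC and parent compound by LC/MS/MS. PK parameters came from noncompartmental analysis as in mouse.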

[6] = Plasma pharmacokinetics in rabbit after i.v. infusion; format: in vivo, Chinchilla rabbit
In short: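 Chinchilla rabbits received a 4-h infusion into the ear vein at 50, 150 or 450 mg/kg/d. Plasma was sampled before and at 2, 4, 4.25, 4.5, 5, 7 and 10 h after infusion start.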

[7] = system: sandwich‐cultured mouse (NMRI) hepatocytes; experiment: Hepatobiliary disposition in sandwich-cultured mouse hepatocytes; format: in vitro ADME; conditions: for BEI / CLbiliary / Intracellular concentration / Cellular accumulation Avg. / Total accumulation Avg.: 20 min; for Cellular accumulation Avg. / Total accumulation Avg.: mean ± SD of triplicate wells
[8] = system: sandwich‐cultured human hepatocytes; experiment: Hepatobiliary disposition in sandwich-cultured human hepatocytes; format: in vitro ADME
In short: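 Sandwich-cultured human hepatocytes from three donor liver preparations, cultured 6 days. [14C]-test compound was applied at 10 and 250 μmol/L, with [3H]-taurocholate as transporter-function control and LDH release as cytotoxicity check. Radioactivity was read by LSC. Accumulation is mean ± SD of triplicate wells. BEI, CLbiliary, intracellular concentration and Cic/Cec were derived.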

[9] = system: sandwich‐cultured hepatocytes; experiment: Cytotoxicity test with lactate dehydrogenase; format: cell-based; conditions: 250 μmol/L, up to 24 h
[10] = NADPH-dependent metabolism by mouse liver microsomes; format: in vitro ADME; conditions: mice, 10 and 100 µM, up to 6 h
[11] = NADPH-dependent metabolism by monkey liver microsomes; format: in vitro ADME; conditions: monkeys, 10 and 100 µM, up to 6 h
[12] = Biological stability of the radiolabel; format: in vivo, rat; conditions: rats, within 72 h after dosing
[13] = Distribution of radioactivity in pigmented mice; format: in vivo; conditions: eyes and skin
[14] = ref Becker et al. 2015, cited from earlier work
[15] = cynomolgus monkey, in vivo, iv, 2 mg/kg
[16] = female, cynomolgus monkey, plasma, iv, 2 mg/kg
[17] = 10 μM, donor 1, 20 min, mean ± SD of triplicate wells
[18] = 10 μM, donor 2, 20 min, mean ± SD of triplicate wells
[19] = 10 μM, donor 3, 20 min, mean ± SD of triplicate wells
[20] = 10 μM, mean ± standard error of 3 donors, 20 min
[21] = 250 μM, donor 1, 20 min, mean ± SD of triplicate wells
[22] = 250 μM, donor 2, 20 min, mean ± SD of triplicate wells
[23] = 250 μM, donor 3, 20 min, mean ± SD of triplicate wells
[24] = 250 μM, mean ± standard error of 3 donors, 20 min
[25] = human, male, 0–144 h, n = 5, listed as [^14C]‐cilengitide

CC(C)[C@H]1C(=O)N[C@@H](CCCN=C(N)N)C(=O)NCC(=O)N[C@@H](CC(=O)O)C(=O)N[C@H](Cc2ccccc2)C(=O)N1C [cilengitide, cyclo‐(Asp‐D‐Phe‐N‐MeVal‐Arg‐Gly)]
solubility [1]: high
partition coefficient Po/w ([1]; octanol–water): 0.0096
dose found in the carcasses ([2]; female mice): 0.4 % of the dose
dose found in the carcasses ([2]; male mice): 0.8 % of the dose
concentrations in reproductive organs relative to plasma ([2]; mice, after 8 h): 6–14 times higher
dose excreted ([3]; female, feces): 66.2%
dose excreted ([3]; female, feces, iv, 2.5 mg/kg): 66%
dose excreted ([3]; female, urine, iv, 2.5 mg/kg): 28%
unchanged drug in feces (fecal/biliary secretion) ([3]; male mice): 87.2 % of the administered dose
dose excreted ([3]; male, feces, iv, 2.5 mg/kg): 87%
dose excreted ([3]; male, urine, iv, 2.5 mg/kg): 7%
extent of renal excretion [4]: 10%
half-life ([5]; cynomolgus monkey, in vivo): 1.25 h
clearance ([5]; cynomolgus monkey, in vivo, Plasma CL, monkey, value used for allometry): 290 mL/h/kg
AUC [5, 15]: 6460 ng·h/mL
Vd [5, 15]: 0.35 L/kg
half-life [5, 15]: 1.1 h
level at 0.1 h [5, 16]: 7020 ng/mL
level at 0.5 h [5, 16]: 3400 ng/mL
level at 8 h [5, 16]: 24.6 ng/mL
clearance as share of hbf ([5]; monkey): 12%
level at 4 h ([6]; Chinchilla, rabbit, plasma, iv, 50 mg/kg): 34200 to 38500 ng/mL
clearance in comparison to hbf ([6]; female rabbits): ~15%
clearance ([6]; rabbit, in vivo): 360 mL/h/kg
half-life ([6]; rabbit, in vivo, 450 mg/kg, apparent half‐life, rabbit, 450 mg/kg dose group): ~1 h
uptake into hepatocytes [7]: fairly robust
BEI ([7]; 10 μmol/L): 29.3%
CLbiliary ([7]; 10 μmol/L): 42.1 mL/h/kg
Intracellular concentration ([7]; 10 μmol/L): 4.13 µM
Cellular accumulation Avg. ([7]; 10 μmol/L): 33.3 ± 1.4 pmol/mg
Total accumulation Avg. ([7]; 10 μmol/L): 47.1 ± 1.7 pmol/mg
BEI ([7]; 250 μmol/L): 43.3%
CLbiliary ([7]; 250 μmol/L): 164 mL/h/kg
Intracellular concentration ([7]; 250 μmol/L): 219 µM
Cellular accumulation Avg. ([7]; 250 μmol/L): 1768 ± 14 pmol/mg
Total accumulation Avg. ([7]; 250 μmol/L): 3115 ± 32 pmol/mg
biliary efflux (BEI) ([7]; 10 and 250 μmol/L): 30–40%
intracellular concentration (Cic) ([7]; exposure 10 μmol/L): 4.13 µmol/L
intracellular concentration (Cic) ([7]; exposure 250 μmol/L): 219 µmol/L
biliary efflux (as determined by BEI and CLbil) [8]: negligible
BEI ([8]; 10 μM, donor 1, 20 min): 2.42%
CLbiliary ([8]; 10 μM, donor 1, 20 min): 0.3 mL/h/kg
Intracellular concentration ([8]; 10 μM, donor 1, 20 min): 1.70 µM
Cellular accumulation Avg. [8, 17]: 13.7 ± 1.8 pmol/mg
Total accumulation Avg. [8, 17]: 14.0 ± 1.5 pmol/mg
BEI ([8]; 10 μM, donor 2, 20 min): 2.30%
CLbiliary ([8]; 10 μM, donor 2, 20 min): 0.24 mL/h/kg
Intracellular concentration ([8]; 10 μM, donor 2, 20 min): 0.52 µM
Cellular accumulation Avg. [8, 18]: 4.17 ± 0.33 pmol/mg
Total accumulation Avg. [8, 18]: 4.27 ± 0.46 pmol/mg
BEI ([8]; 10 μM, donor 3, 20 min): 16.6%
CLbiliary ([8]; 10 μM, donor 3, 20 min): 0.78 mL/h/kg
Intracellular concentration ([8]; 10 μM, donor 3, 20 min): 0.56 µM
Cellular accumulation Avg. [8, 19]: 4.53 ± 0.38 pmol/mg
Total accumulation Avg. [8, 19]: 5.44 ± 3.31 pmol/mg
BEI [8, 20]: 7.12 ± 4.76%
CLbiliary [8, 20]: 0.42 ± 0.18 mL/h/kg
Cellular accumulation Avg. [8, 20]: 7.47 ± 3.12 pmol/mg
Intracellular concentration [8, 20]: 0.926 ± 0.386 µM
Total accumulation Avg. [8, 20]: 7.90 ± 3.07 pmol/mg
BEI ([8]; 250 μM, donor 1, 20 min): 20.4%
CLbiliary ([8]; 250 μM, donor 1, 20 min): 1.68 mL/h/kg
Intracellular concentration ([8]; 250 μM, donor 1, 20 min): 22.7 µM
Cellular accumulation Avg. [8, 21]: 183 ± 27 pmol/mg
Total accumulation Avg. [8, 21]: 230 ± 28 pmol/mg
BEI ([8]; 250 μM, donor 2, 20 min): 8.75%
CLbiliary ([8]; 250 μM, donor 2, 20 min): 0.3 mL/h/kg
Intracellular concentration ([8]; 250 μM, donor 2, 20 min): 10.4 µM
Cellular accumulation Avg. [8, 22]: 84.0 ± 12.1 pmol/mg
Total accumulation Avg. [8, 22]: 92.1 ± 5.7 pmol/mg
BEI ([8]; 250 μM, donor 3, 20 min): 15.6%
CLbiliary ([8]; 250 μM, donor 3, 20 min): 0.78 mL/h/kg
Intracellular concentration ([8]; 250 μM, donor 3, 20 min): 15.2 µM
Cellular accumulation Avg. [8, 23]: 122 ± 14 pmol/mg
Total accumulation Avg. [8, 23]: 145 ± 5.9 pmol/mg
BEI [8, 24]: 14.9 ± 3.4%
CLbiliary [8, 24]: 0.9 ± 0.42 mL/h/kg
Cellular accumulation Avg. [8, 24]: 130 ± 29 pmol/mg
Intracellular concentration [8, 24]: 16.1 ± 3.6 µM
Total accumulation Avg. [8, 24]: 156 ± 3 pmol/mg
biotransformation by HPLC analysis of supernatant and cell lysate ([8]; 250 μmol/L, 6 and 24 h): no indication for biotransformation
Intracellular concentration ([8]; exposure at 10 μmol/L): 0.926 ± 0.386 µM
Intracellular concentration ([8]; exposure at 250 μmol/L): 16.1 ± 3.6 µM
cell toxicity (LDH in cell culture medium) [9]: does not cause cell toxicity
metabolism by liver microsomes [10]: poorly metabolized
metabolism by liver microsomes [11]: poorly metabolized
dose exhaled as [^14C]‐CO2 [12]: less than 0.1 % of the dose
melanin binding [13]: no relevant melanin binding
dose recovered in urine as unchanged drug ([14]; human volunteers): 77.5%
Excretion of radioactivity in feces ([14]; human, male, 0–24 h, n = 5): ∼9.0 % dose
Excretion of radioactivity, total ([14]; human, male, 0–24 h, n = 5): ∼87 % dose
Excretion of radioactivity in feces ([14]; human, male, 0–144 h, n = 5): 15.5 % dose
Excretion of radioactivity in urine ([14]; human, male, 0–144 h, n = 5): 79 % dose
Excretion of radioactivity in feces [14, 25]: 15.5 ^d % dose
Excretion of radioactivity in urine [14, 25]: 79.0 ^d % dose
extent of renal excretion ([14]; human): ~ 80%
components found in human plasma and urine [14]: parent compound was the only component found
renal clearance compared with creatinine clearance of each subject [14]: below the creatinine clearance
